Test results published in ChEMBL document CHEMBL3112517, “Identification of dihydrostilbenes in Pholidota chinensis as a new scaffold for GABAA receptor modulators” (Bioorg Med Chem, 2014).
Activity calls are given as the source filed them. The calls are words filed in the database; no cut-off is given here.

How the values were obtained:
[1] = target: T1, GABA A receptor alpha-3/beta-2/gamma-2 (Homo sapiens, UniProt P18507+P34903+P47870); experiment: Modulation of GABAA alpha3beta2gamma2S receptor (unknown origin) expressed in Xenopus laevis oocytes assessed as potentiation of EC3 to 10 GABA-induced chloride ion current at holding potential -70 mV by two-microelectrode voltage clamp assay; format: cell-based
T1 sequence (P47870 whole entry): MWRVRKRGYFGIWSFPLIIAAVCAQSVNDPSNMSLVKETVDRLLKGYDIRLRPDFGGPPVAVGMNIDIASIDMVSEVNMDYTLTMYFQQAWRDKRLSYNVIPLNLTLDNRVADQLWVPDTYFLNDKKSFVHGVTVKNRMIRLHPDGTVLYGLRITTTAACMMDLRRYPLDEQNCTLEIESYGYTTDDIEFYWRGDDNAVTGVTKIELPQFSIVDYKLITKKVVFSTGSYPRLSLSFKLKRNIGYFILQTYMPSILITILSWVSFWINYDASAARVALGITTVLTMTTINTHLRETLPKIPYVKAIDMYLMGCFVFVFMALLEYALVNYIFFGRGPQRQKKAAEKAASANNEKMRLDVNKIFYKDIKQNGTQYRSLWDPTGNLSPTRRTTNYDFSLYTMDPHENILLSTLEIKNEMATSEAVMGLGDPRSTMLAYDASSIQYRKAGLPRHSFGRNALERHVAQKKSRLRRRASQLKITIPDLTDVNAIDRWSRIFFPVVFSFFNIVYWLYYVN
T1 sequence (P18507 whole entry): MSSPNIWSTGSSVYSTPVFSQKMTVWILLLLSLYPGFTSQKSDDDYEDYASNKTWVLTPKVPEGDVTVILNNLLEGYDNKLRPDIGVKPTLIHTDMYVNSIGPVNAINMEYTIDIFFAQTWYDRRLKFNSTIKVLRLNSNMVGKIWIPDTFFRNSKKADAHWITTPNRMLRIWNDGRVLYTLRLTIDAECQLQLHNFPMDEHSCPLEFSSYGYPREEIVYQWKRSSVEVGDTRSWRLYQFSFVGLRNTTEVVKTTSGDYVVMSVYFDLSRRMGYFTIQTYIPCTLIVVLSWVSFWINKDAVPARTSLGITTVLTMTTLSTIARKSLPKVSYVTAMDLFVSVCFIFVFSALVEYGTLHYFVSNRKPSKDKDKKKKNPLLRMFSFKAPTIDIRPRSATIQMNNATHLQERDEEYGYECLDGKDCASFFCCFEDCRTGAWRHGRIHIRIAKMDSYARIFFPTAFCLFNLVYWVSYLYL
T1 sequence (P34903 whole entry): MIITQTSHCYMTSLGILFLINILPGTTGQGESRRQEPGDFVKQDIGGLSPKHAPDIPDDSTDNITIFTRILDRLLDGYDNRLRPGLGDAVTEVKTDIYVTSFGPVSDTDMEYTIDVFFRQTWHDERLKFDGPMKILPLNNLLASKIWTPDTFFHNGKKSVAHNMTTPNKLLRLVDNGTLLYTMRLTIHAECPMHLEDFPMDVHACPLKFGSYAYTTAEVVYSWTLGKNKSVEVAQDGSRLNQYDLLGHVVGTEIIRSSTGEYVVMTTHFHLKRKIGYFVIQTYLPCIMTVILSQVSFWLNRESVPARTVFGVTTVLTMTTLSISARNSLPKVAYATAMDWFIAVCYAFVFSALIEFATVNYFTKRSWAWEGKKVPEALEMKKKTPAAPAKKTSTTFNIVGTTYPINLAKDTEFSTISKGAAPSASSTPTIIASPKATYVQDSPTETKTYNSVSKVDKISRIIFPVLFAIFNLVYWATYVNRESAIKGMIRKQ

[2] = target: T2, GABA A receptor alpha-2/beta-2/gamma-2 (Homo sapiens, UniProt P18507+P47869+P47870); experiment: Modulation of GABAA alpha2beta2gamma2S receptor (unknown origin) expressed in Xenopus laevis oocytes assessed as potentiation of EC3 to 10 GABA-induced chloride ion current at holding potential -70 mV by two-microelectrode voltage clamp assay; format: cell-based
T2 sequence (P47870 whole entry): T1 sequence (P47870 whole entry)
T2 sequence (P18507 whole entry): T1 sequence (P18507 whole entry)
T2 sequence (P47869 whole entry): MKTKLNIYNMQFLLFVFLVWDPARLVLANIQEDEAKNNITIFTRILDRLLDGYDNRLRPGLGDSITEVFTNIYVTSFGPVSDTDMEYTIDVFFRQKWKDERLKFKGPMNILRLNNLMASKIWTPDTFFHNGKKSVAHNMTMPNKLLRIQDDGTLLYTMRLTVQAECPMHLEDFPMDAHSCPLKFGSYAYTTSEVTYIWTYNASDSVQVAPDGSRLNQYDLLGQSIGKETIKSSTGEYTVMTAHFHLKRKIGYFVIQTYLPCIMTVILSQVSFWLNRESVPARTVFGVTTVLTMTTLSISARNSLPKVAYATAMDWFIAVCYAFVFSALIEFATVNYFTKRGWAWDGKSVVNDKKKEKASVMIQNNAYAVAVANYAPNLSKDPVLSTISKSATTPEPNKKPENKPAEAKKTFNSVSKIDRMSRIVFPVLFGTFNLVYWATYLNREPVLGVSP

[3] = Potency index, ratio of compound activity for modulation of rat GABAA alpha1beta2gamma2S receptor assessed as EC3 to 10 GABA-induced chloride ion current to triazolam activity for modulation of GABAA alpha1beta2gamma2S receptor (unknown origin) assessed as potentiation of EC5 to 10 GABA-induced chloride ion current
[4] = target: GABA A receptor alpha-2/beta-2/gamma-2 (Homo sapiens) (UniProt P47870+P18507+P47869); experiment: Modulation of GABAA alpha2beta2gamma2S receptor (unknown origin) expressed in Xenopus laevis oocytes assessed as potentiation of EC3 to 10 GABA-induced chloride ion current at holding potential -70 mV at 1 to 300 uM by two-microelectrode voltage clamp assay relative to GABA-treated control; format: cell-based
Rattus norvegicus [5] = species: Rattus norvegicus; experiment: Agonist activity rat GABAA alpha1beta2gamma2S receptor expressed in Xenopus laevis oocytes assessed as potentiation of GABA-induced chloride ion current at holding potential -70 mV at <100 uM compound treated prior to GABA challenge by two-microelectrode voltage clamp assay; format: cell-based
Homo sapiens = species: Homo sapiens; experiment: Modulation of GABAA alpha5beta2gamma2S receptor (unknown origin) expressed in Xenopus laevis oocytes assessed as potentiation of EC3 to 10 GABA-induced chloride ion current at holding potential -70 mV at 1 to 300 uM by two-microelectrode voltage clamp assay relative to GABA-treated control; format: cell-based
Rattus norvegicus [6] = species: Rattus norvegicus; experiment: Allosteric modulation of rat GABAA alpha1beta2gamma2S receptor expressed in Xenopus laevis oocytes assessed as potentiation of GABA-induced chloride ion current at holding potential -70 mV at 100 uM by two-microelectrode voltage clamp assay relative to GABA-treated control; format: cell-based
Method in brief: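 Stage V–VI Xenopus laevis oocytes were injected with 50 nL of rat α1, β2 and γ2S cRNA mixed 1:1:10 (about 300–3000 pg/nL per subunit), stored at 18 °C in ND96, and recorded on days 1–5. Two-electrode clamp was at −70 mV in pH 7.4 HEPES bath. Compound was applied by fast perfusion with GABA EC3–10, in 1% DMSO final. Enhancement = I(GABA+Comp)/IGABA − 1.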

EC50 [1]: 67.3 µM
EC50 [2]: 80.8 µM
Ratio [3]: 4
Imax [4]: 1030%
Activity (Rattus norvegicus [5]): inactive
Imax (Homo sapiens): 1380%
Activity (Rattus norvegicus [6]): 628%
SMILES: COc1cc(O)cc(CCc2cccc(O)c2)c1 [BATATASIN III]
